# Test results taken from ChEMBL document CHEMBL1138189 (J Med Chem, 2006).
# Where “and” joins values, the source holds several entries; their conditions need not be identical. Identical values can stand only once.
# What was measured:
# [1] = molecular target: T1, Adenosine receptor A1 (Homo sapiens, UniProt P30542); assay: Displacement of [3H]DPCPX from human adenosine A1 receptor expressed in CHO cells; type: cell-based
# T1 sequence (P30542 whole entry): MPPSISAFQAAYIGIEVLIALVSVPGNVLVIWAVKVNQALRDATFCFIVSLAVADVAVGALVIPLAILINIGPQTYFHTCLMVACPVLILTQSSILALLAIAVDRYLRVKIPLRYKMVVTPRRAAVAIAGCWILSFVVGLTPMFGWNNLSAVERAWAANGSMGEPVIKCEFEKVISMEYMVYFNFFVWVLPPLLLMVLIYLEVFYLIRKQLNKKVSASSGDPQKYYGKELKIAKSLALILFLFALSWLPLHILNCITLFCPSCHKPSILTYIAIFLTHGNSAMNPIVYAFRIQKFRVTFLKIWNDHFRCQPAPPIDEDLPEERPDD
# Summary of the method: (§1)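 CHO membranes bearing recombinant human A1 receptor, in 50 mM Tris HCl pH 7.4, incubated 120 min at 25 °C with 1 nM [3H]DPCPX and 6-8 test concentrations. CHA defined nonspecific binding. Bound and free label were separated on GF/B glass-fiber filters and counted. […] Means ± SEM.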
# [2] = molecular target: Adenosine receptor A2a (Homo sapiens, UniProt P29274); assay: Displacement of [3H]ZM-241385 from human adenosine A2A receptor expressed in HEK293 cells; type: cell-based
# Chain of Adenosine receptor A2a (P29274 whole entry): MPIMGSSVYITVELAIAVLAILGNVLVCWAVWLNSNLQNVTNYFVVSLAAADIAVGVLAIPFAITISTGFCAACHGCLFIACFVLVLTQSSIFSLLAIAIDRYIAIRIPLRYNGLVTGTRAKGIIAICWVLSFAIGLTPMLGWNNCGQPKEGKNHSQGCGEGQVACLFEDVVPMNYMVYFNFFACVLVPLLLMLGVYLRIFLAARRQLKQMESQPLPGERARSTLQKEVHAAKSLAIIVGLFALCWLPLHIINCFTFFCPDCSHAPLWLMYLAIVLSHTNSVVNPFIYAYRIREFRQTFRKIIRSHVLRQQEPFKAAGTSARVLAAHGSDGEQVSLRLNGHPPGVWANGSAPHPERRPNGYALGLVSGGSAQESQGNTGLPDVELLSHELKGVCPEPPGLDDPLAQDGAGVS
# Summary of the method: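 Human A2A receptor membranes in 50 mM Tris HCl, 10 mM MgCl2, pH 7.4, competed against [3H]-ZM241385 at 6-8 test concentrations for 60 min at 25 °C. NECA defined nonspecific binding. Bound label was collected on glass-fiber filters by filtration and counted. Means ± SEM.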
# [3] = molecular target: T2, Adenosine receptor A2b (Homo sapiens, UniProt P29275); assay: Inhibition of NECA-stimulated cAMP accumulation in CHO cells expressing human adenosine A2B receptor; type: functional, cell-based
# T2 sequence (P29275 whole entry): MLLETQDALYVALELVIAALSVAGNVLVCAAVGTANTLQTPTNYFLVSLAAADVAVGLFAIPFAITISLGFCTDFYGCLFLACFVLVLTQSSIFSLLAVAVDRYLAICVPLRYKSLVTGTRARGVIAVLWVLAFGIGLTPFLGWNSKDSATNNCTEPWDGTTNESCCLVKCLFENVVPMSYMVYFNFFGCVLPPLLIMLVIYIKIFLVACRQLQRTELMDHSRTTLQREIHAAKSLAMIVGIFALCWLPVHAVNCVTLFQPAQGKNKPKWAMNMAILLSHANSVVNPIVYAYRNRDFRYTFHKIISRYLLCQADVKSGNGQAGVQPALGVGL
# Summary of the method: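 Trypsinized A2B-transfected CHO cells (1 × 10⁶ per assay) were preincubated 10 min at 37 °C in pH 7.4 salt buffer with 2 IU/mL adenosine deaminase and Ro 20-1724, then stimulated with 100 nM NECA plus antagonist. Stopped with cold 6% TCA, ether-extracted, and cAMP measured by [3H]cAMP competition with adrenal binding protein. IC50 derived.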
# [4] = molecular target: T3, Adenosine receptor A3 (Homo sapiens, UniProt P0DMS8); assay: Displacement of [3H]MRE3008-F20 from human adenosine A3 receptor expressed in HEK293 cells; type: cell-based
# T3 sequence (P0DMS8 whole entry): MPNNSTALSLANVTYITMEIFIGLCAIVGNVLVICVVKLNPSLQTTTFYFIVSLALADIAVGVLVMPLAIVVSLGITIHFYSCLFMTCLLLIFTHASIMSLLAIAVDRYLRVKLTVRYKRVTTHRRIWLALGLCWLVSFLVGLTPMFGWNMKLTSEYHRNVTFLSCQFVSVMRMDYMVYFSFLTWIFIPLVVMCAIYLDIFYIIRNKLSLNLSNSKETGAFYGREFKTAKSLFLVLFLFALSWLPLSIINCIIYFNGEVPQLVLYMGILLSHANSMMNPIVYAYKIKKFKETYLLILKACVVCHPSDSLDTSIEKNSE
# Summary of the method: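 Assays ran in duplicate with 1 nM [3H]MRE3008-F20 on human A3 receptor membranes in 50 mM Tris HCl, 10 mM MgCl2, pH 7.4, at 6-8 ligand concentrations, for 120 min at 4 °C. Bound label was separated by GF/B filtration and counted. Means ± SEM.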
# [5] = molecular target: Adenosine receptors; A1 & A3 (Homo sapiens) (UniProt P30542+P0DMS8); assay: Selectivity for human adenosine A3 over human adenosine A1 receptor; type: protein assay
# [6] = molecular target: Adenosine receptors; A2a & A3 (Homo sapiens) (UniProt P0DMS8+P29274); assay: Selectivity for human adenosine A3 over human adenosine A2A receptor; type: protein assay
# Chain of Adenosine receptors; A2a & A3 (Homo sapiens) (P29274 whole entry, looked up, one chain of several): as the sequence (P29274 whole entry) above
# [7] = molecular target: T4, Adenosine receptor A1 (Homo sapiens) (UniProt P30542); assay: Inhibition of [3H]DPCPX binding to human adenosine A1 receptor expressed in CHO cells at 1 uM; type: cell-based; summary of the method: as §1
# T4 sequence (whole entry): T1 sequence (P30542 whole entry)
# [8] = molecular target: T5, Adenosine receptor A2b (Homo sapiens) (UniProt P29275); assay: Inhibition of NECA-stimulated cAMP accumulation in CHO cells expressing human adenosine A2B receptor at 1 uM; type: functional, cell-based
# T5 sequence (whole entry): T2 sequence (P29275 whole entry)
SMILES,Ki [1] [nM],Ki [2] [nM],IC50 [3] [nM],Ki [4] [nM],Ratio Ki [5],Ratio Ki [6],inhibition [7] [%],inhibition [8],IC50 ([3]; cho) [nM]
Cn1cc2c(nc(NC(=O)Nc3cc[n+]([O-])cc3)n3nc(-c4ccco4)nc23)n1,> 1000,153,> 1000,21,> 47,7.3,35,12%,–
Cn1cc2c(nc(NC(=O)Nc3ccoc3)n3nc(-c4ccco4)nc23)n1,> 1000,400,> 1000,11,> 90,36,20,4%,–
Cn1cc2c(nc(NC(=O)Nc3ccc4ccccc4n3)n3nc(-c4ccco4)nc23)n1,> 1000,810,> 1000,110,> 9,7.3,12,17%,–
Cn1cc2c(nc(NC(=O)Nc3ccncc3)n3nc(-c4ccco4)nc23)n1 [listing 1 of 3 here],–,–,–,–,–,–,–,12% and 20%,–
Cn1cc2c(nc(NC(=O)Nc3ccccn3)n3nc(-c4ccco4)nc23)n1 [listing 1 of 3 here],265,180,> 1000,0.5,–,–,–,–,–
Cn1cc2c(nc(NC(=O)Nc3ccco3)n3nc(-c4ccco4)nc23)n1,> 1000,350,> 1000,16,> 62.5,22,25,8%,–
Cn1cc2c(nc(NC(=O)Nc3ccccn3)n3nc(-c4ccco4)nc23)n1 [listing 2 of 3 here],–,–,–,–,530 and 600,360 and 400,–,20% and 16%,–
Cn1cc2c(nc(NC(=O)Nc3cccnc3)n3nc(-c4ccco4)nc23)n1 [listing 1 of 3 here],245,155,> 1000,0.55,–,–,–,–,–
Cn1cc2c(nc(NC(=O)Nc3ccc[n+](C)c3)n3nc(-c4ccco4)nc23)n1,330,42,244,5.3,62,8,–,–,–
Cn1cc2c(nc(NC(=O)Nc3ccncc3)n3nc(-c4ccco4)nc23)n1 [listing 2 of 3 here],355,110,> 1000,–,–,–,–,–,–
Cn1cc2c(nc(NC(=O)Nc3ccncc3)n3nc(-c4ccco4)nc23)n1 [listing 3 of 3 here],260,65,–,–,–,–,–,–,> 1000
Cn1cc2c(nc(NC(=O)Nc3cccc[n+]3[O-])n3nc(-c4ccco4)nc23)n1,800,110,320,3.5,228,31,–,–,–
Cc1sccc1NC(=O)Nc1nc2nn(C)cc2c2nc(-c3ccco3)nn12,> 1000,410,> 1000,3.5,> 286,117,24,31%,–
Cn1cc2c(nc(NC(=O)Nc3cccc[n+]3C)n3nc(-c4ccco4)nc23)n1,400,64,280,1.3,307,49,–,–,–
Cn1cc2c(nc(NC(=O)Nc3ccccn3)n3nc(-c4ccco4)nc23)n1 [listing 3 of 3 here],210,140,–,0.35,–,–,–,–,> 1000
Cn1cc2c(nc(NC(=O)Nc3cccnc3)n3nc(-c4ccco4)nc23)n1 [listing 2 of 3 here],–,–,–,–,445 and 522,281 and 284,–,18% and 24%,–
Cn1cc2c(nc(NC(=O)Nc3cccnc3)n3nc(-c4ccco4)nc23)n1 [listing 3 of 3 here],230,125,–,0.44,–,–,–,–,> 1000
Cn1cc2c(nc(NC(=O)Nc3ccc[n+]([O-])c3)n3nc(-c4ccco4)nc23)n1,550,75,260,10,55,7.5,–,–,–
Cn1cc2c(nc(NC(=O)Nc3cc[n+](C)cc3)n3nc(-c4ccco4)nc23)n1,> 1000,282,> 1000,28,> 36,10,20,6%,–
Cc1ccc(NC(=O)Nc2nc3nn(C)cc3c3nc(-c4ccco4)nn23)s1,> 1000,920,> 1000,10,> 100,92,10,20%,–
Cn1cc2c(nc(NC(=O)Nc3cc4ccccc4o3)n3nc(-c4ccco4)nc23)n1,> 1000,60,250,12,> 83,5,22,–,–
